Publication PMC2910123 (Journal of inorganic biochemistry, 2010)

Tests used:
[1] = system: several cancer cell lines; conditions: cited from earlier work
pBR322 plasmid DNA = assay: Electrophoresis Mobility Shift Assay; format: binding; conditions: pBR322, 20 h at 37°C, molar ratios 0.25 to 1.0 (cisplatin 0.5 eq.)
CT DNA [2] = assay: Thermal denaturation of CT DNA; format: binding, calf; conditions: 0.5 equivalents of drug, 1h at 25°C, 5 mM Tris/HCl buffer; for ΔTm /1h incubation/25mM NaClO4: pH=7.39, 25mM NaClO4; for ΔTm /1h incubation/50m M NaClO4: pH=7.39, 50 mM NaClO4
CT DNA [3] = assay: Spectrophotometric; format: binding, calf; conditions: 25°C, 5mM Tris/HCl, 50 mM NaClO4 buffer, pH=7.39; average of values calculated at 330 and 343 nm
CT DNA [4] = assay: Fluorimetric; format: binding, calf; conditions: 25°C, 5mM Tris/HCl, 50 mM NaClO4 buffer, pH=7.39; values calculated at 380 nm
CT DNA [5] = assay: Circular dichroism spectroscopy of CT DNA; format: binding, calf; conditions: incubated at 37°C with increasing drug/DNA ratios
[6] = system: Jurkat human T lymphocyte leukemia cells; assay: Cytotoxicity assay by flow cytometry; format: cell-based
SUP-T1 lymphoma cells = assay: Cytotoxicity assay by flow cytometry; format: cell-based, human
[7] = system: HCT-116 colon cancer cell lines; conditions: cited from earlier work
Jurkat cells = assay: Apoptosis assay by two-color flow cytometry; format: cell-based, human; conditions: 100 µM, 16 h
How it was run: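 Jurkat cells were plated at 100,000 cells/well in RPMI 1640 with antibiotics and 10% heat-inactivated newborn calf serum, then exposed to 100 µM test compound (in 0.9% NaCl or DMSO) for 16 h. Cells were pelleted cold, washed in cold medium then PBS, and stained with Annexin V-FITC plus PI in HEPES binding buffer (pH 7.4, 140 mM NaCl, 2.55 mM CaCl2). Compensation used unstained, single- and double-stained cells.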

[8] = system: dedifferentiated liposarcoma cell line LS141; conditions: cited from earlier work
[9] = system: poly (dG-dC).poly (dG-dC); conditions: cited from earlier work
[10] = system: poly (dA-dT).poly (dA-dT); conditions: cited from earlier work

Row | Compound | effect on electrophoretic mobility of CCC and OC forms (pBR322 plasmid DNA) | ΔTm /1h incubation/25mM NaClO4 (CT DNA [2]) | ΔTm /1h incubation/50m M NaClO4 (CT DNA [2]) | Kb1, Absorption Titration (CT DNA [3]) | Kb2, Absorption Titration (CT DNA [3]) | Kb1, Emission Titration (CT DNA [4]) [M⁻¹] | Kb2, Emission Titration (CT DNA [4]) [M⁻¹] | also measured
1 | Ru(KTZ)2Cl2 | – | – | – | – | – | – | – | IC50 [1]: ~25 µM
2 | CCN(CC)CCCC(C)Nc1ccnc2cc(Cl)ccc12 (stereo not shown) [CQDP, chloroquine diphosphate] | does not cause any significant effect | +4.9 °C | +3.0 °C | 1.07 ± 0.05 x 10^7 M^−1 | 1.23 ± 0.68 x 10^5 M^−1 | 2.63e+07 | 438000 | changes in CD spectrum of CT DNA (CT DNA [5]): two new sizable CD bands at 330 and 340 nm; CC50 ([6]; Homo sapiens, 20 h): 95 µM; CC50 (SUP-T1 lymphoma cells; Homo sapiens, SUP-T1, 20 h): 130 µM
3 | N.N.[Cl][Pt][Cl] [cisplatin] | decrease in mobility of the CCC form and an increase in mobility of the OC form | – | – | – | – | – | – | –
4 | [Ru(η^6-p-cymene)(η^6-CQDP)][BF4]2 [Complex 5] | – | +5.1 °C | +2.8 °C | 2.10 ± 0.68 x 10^7 M^−1 | 3.15 ± 0.12 x 10^5 M^−1 | 1.2e+06 | 354000 | antitumor activity (in words) [7]: active; mechanism of cell death (apoptosis/necrosis) (Jurkat cells): mainly induce apoptosis; antitumor activity (in words) [8]: active; CC50 ([6]; 20 h of incubation, PI and flow cytometry, average of triplicates): 77 µM; CC50 (SUP-T1 lymphoma cells; SUP-T1, 20 h of incubation, PI and flow cytometry, average of triplicates): 70 µM
5 | CCN(CC)CCCC(C)Nc1ccnc2cc(Cl)ccc12.O=P(O)(O)O.O=P(O)(O)O (single isomer, unassigned; (-)) [(−)-CQDP] | – | – | – | – | – | – | – | binding affinity ratio of (−) to (+) enantiomer [9]: 1.29; binding affinity ratio of (−) to (+) enantiomer [10]: 1.28
